pIC50: −log10 of the molar value.

These results are taken from ChEMBL document CHEMBL3813647, “Discovery of an Orally Active and Liver-Targeted Prodrug of 5-Fluoro-2'-Deoxyuridine for the Treatment of Hepatocellular Carcinoma” (J Med Chem, 2016).

Data set [1] deals with Plasma. Description: AUC (infinity) in Sprague-Dawley rat plasma assessed as FDUR formation at 52.17 mg/kg administered through oral gavage measured up to 24 hrs by HPLC-MS/MS analysis. On the set-up: dose 52.17 mg/kg, time infinity, route oral. In kind it is ADME, organism-based. The settings on record: in vivo. The method, boiled down: (§1)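 Male Sprague-Dawley rats (220 ± 20 g), single gavage of 0.096 mmol/kg. FDUR was dosed in H2O; the prodrugs were dosed in 20% hydroxypropyl-β-cyclodextrin. n = 3 per time point, sampled at 0.25–24 h. Plasma (EDTA-K2, cardiac puncture) and freeze-clamped liver were homogenized in 20 mM EDTA-K2/70% MeOH. Analytes measured by HPLC-MS/MS in ESI negative mode.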

The test system of data set [2] is Liver. Description: Cmax in Sprague-Dawley rat liver assessed as (S)-2-((R)-(((2R,3S,5R)-5-(5-fluoro-2,4-dioxo-3,4-dihydropyrimidin-1(2H)-yl)-3-hydroxytetrahydrofuran-2-yl)methoxy)(2-methylbenzyloxy)phosphorylamino)propanoate formation at 52.17 mg/kg administered through oral gavage measured up to 24 hrs by HPLC-MS/MS analysis. In kind it is ADME, organism-based. On the set-up: dose 52.17 mg/kg, route oral. The settings on record: in vivo. The gist of the method:
as §1

The subject of data set [3] is Liver. As to the kind of experiment: Cmax in Sprague-Dawley rat liver assessed as 5-FU formation at 52.17 mg/kg administered through oral gavage measured up to 24 hrs by HPLC-MS/MS analysis. Format: ADME, organism-based. On the set-up: dose 52.17 mg/kg, route oral. The settings on record: in vivo. The method, boiled down:
as §1

The subject of data set [4] is Liver. As to the kind of experiment: Cmax in Sprague-Dawley rat liver assessed as FdUMP formation at 52.17 mg/kg administered through oral gavage measured up to 24 hrs by HPLC-MS/MS analysis. Format: ADME, organism-based. Also noted: dose 52.17 mg/kg, route oral. To be noted: in vivo. The gist of the method: as §1
Data set [5] has as its system Liver. Description: AUC (infinity) in Sprague-Dawley rat liver assessed as FDUR formation at 52.17 mg/kg administered through oral gavage measured up to 24 hrs by HPLC-MS/MS analysis. Format: ADME, organism-based. Also noted: dose 52.17 mg/kg, route oral, time infinity. The settings on record: in vivo. The gist of the method:
as §1

In data set [6] the test system is Liver. Description: AUC (infinity) in Sprague-Dawley rat liver assessed as 5-FU formation at 52.17 mg/kg administered through oral gavage measured up to 24 hrs by HPLC-MS/MS analysis. Format: ADME, organism-based. On the set-up: dose 52.17 mg/kg, route oral, time infinity. The settings on record: in vivo. The gist of the method:
as §1

Data set [7] in a line: Ratio of FDUR AUC (infinity) in Sprague-Dawley rat liver to FDUR AUC (infinity) in Sprague-Dawley rat plasma at 52.17 mg/kg administered through oral gavage. The settings on record: other tissue. Format: ADME, organism-based.
For data set [8], the system named is Liver. Description: Drug metabolism in Sprague-Dawley rat liver S9 fraction assessed as (S)-2-((R)-(((2R,3S,5R)-5-(5-fluoro-2,4-dioxo-3,4-dihydropyrimidin-1(2H)-yl)-3-hydroxytetrahydrofuran-2-yl)methoxy)(2-methylbenzyloxy)phosphorylamino)propanoate formation at 20 ug/mL after 20 mins by HPLC-MS/MS analysis. In kind it is ADME, subcellular. The settings on record: s9, 20 min, TDE = time-dependent effect. The method, boiled down: (§2)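 Rat liver S9 (10 mg/mL) incubated with compound at 20 μg/mL. Parent, intermediate A and FdUMP followed over time by HPLC-MS/MS. Negative control run without NADPH.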

Data set [9] relates to Liver. As to the kind of experiment: Drug metabolism in Sprague-Dawley rat liver S9 fraction assessed as FdUMP formation at 20 ug/mL preincubated for 5 mins followed by NADPH addition measured at 20 mins by HPLC-MS/MS analysis. In kind it is ADME, subcellular. To be noted: s9, 20 min. The gist of the method: as §2
Data set [10] relates to Liver. Description: Drug metabolism in Sprague-Dawley rat liver assessed as o-methylhippuric acid formation. In kind it is ADME, tissue-based.
Data set [11] is described as follows: Half life in rat plasma by HPLC analysis. Format: ADME, cell-free. The gist of the method: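 Rat plasma, 37 °C. Compound added from a 2.5 mM stock, sampled at 0–24 h, quenched with MeOH. Analyzed by HPLC-UV at 267 nm (C8 column, MeOH:H2O 68:32). Triplicate samples.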
Data set [12] can be described thus: Cytotoxicity against human SMMC7721 cells assessed as reduction in cell viability after 72 hrs by MTT assay. Format: functional, cell-based. The settings on record: SMMC-7721, 72 h. The gist of the method:
(§3)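 Cells in RPMI-1640 with 10% FBS, seeded at 4 × 10³ per well and attached for 24 h. Compound (DMSO ≤0.5% final) added for 72 h at 37 °C, 5% CO2. Viability read by MTT. IC50 set against 0.5% DMSO-treated cells taken as 100% viable. Mean of two independent experiments, each run in triplicate.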

Data set [13] in a line: Cytotoxicity against human LO2 cells assessed as reduction in cell viability after 72 hrs by MTT assay. In kind it is cell-based. To be noted: L02, 72 h. The gist of the method: as §3
The nature of data set [14]: Half life in human plasma by HPLC-MS/MS analysis. In kind it is ADME, cell-free. The gist of the method: (§4)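 Compound at 1 μg/mL final in dog or human plasma, 37 °C. Sampled at 0–24 h and quenched with ice-cold MeOH containing internal standard. Parent measured by LC-MS/MS in ESI negative mode; t1/2 calculated from percent remaining versus 0 h.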
A short description of data set [15]: Half life in dog plasma by HPLC-MS/MS analysis. Format: ADME, cell-free, Canis lupus familiaris. The gist of the method:
as §4

Data set [16] has as its system H22. Description: Antitumor activity against mouse H22 cells implanted in KM mouse assessed as tumor growth inhibition at 130 mg/kg administered daily through oral gavage after 8 days. Format: functional. The settings on record: 192 h. The gist of the method:
(§5)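 Syngeneic H22 hepatoma: 2 × 10⁶ cells injected s.c. in the axilla (0.9% saline) of female KM mice, n = 10 per group. From day 2, daily oral gavage for 8 days. Test agent given in 35% PEG400; sorafenib suspended in 0.5% CMC-Na. Tumor weight taken on day 8; inhibition rate calculated versus the vehicle group.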

Data set [17] concerns H22. Description: Antitumor activity against mouse H22 cells implanted in KM mouse assessed as tumor growth inhibition at 260 mg/kg administered daily through oral gavage after 8 days. In kind it is functional. The settings on record: 192 h. The gist of the method:
as §5

Data set [18] has as its system Mus musculus. Description: Toxicity in KM mouse implanted with mouse H22 cells assessed as body weight level at 130 mg/kg administered daily through oral gavage after 8 days (reference value: 21.7 to 22.3 g). The settings on record: in vivo, 192 h. In kind it is organism-based.
Data set [19] has as its system Mus musculus. Description: Toxicity in KM mouse implanted with mouse H22 cells assessed as body weight level at 260 mg/kg administered daily through oral gavage after 8 days (reference value: 21.7 to 22.3 g). Format: organism-based. The settings on record: in vivo, 192 h.
Data set [20] concerns Plasma. Description: Cmax in Sprague-Dawley rat plasma assessed as FDUR formation at 52.17 mg/kg administered through oral gavage measured up to 24 hrs by HPLC-MS/MS analysis. The settings on record: in vivo. Also noted: dose 52.17 mg/kg, route oral. Format: ADME, organism-based. The method, boiled down:
as §1

Data set [21] has as its system Plasma. Description: Cmax in Sprague-Dawley rat plasma assessed as (S)-2-((R)-(((2R,3S,5R)-5-(5-fluoro-2,4-dioxo-3,4-dihydropyrimidin-1(2H)-yl)-3-hydroxytetrahydrofuran-2-yl)methoxy)(2-methylbenzyloxy)phosphorylamino) propanoate formation at 52.17 mg/kg administered through oral gavage measured up to 24 hrs by HPLC-MS/MS analysis. Format: ADME, organism-based. Also noted: dose 52.17 mg/kg, route oral. To be noted: in vivo. The method, boiled down: as §1

For data set [22], the system named is Mus musculus. Description: Toxicity in KM mouse assessed as damage to liver at 2 to 3 g/kg, administered through oral gavage after 15 days. To be noted: in vivo, 360 h.
The test system of data set [23] is Mus musculus. As to the kind of experiment: Toxicity in KM mouse assessed as damage to spleen at 2 to 3 g/kg, administered through oral gavage after 15 days. To be noted: in vivo, 360 h.
Data set [24] relates to Mus musculus. Description: Toxicity in KM mouse assessed as damage to kidney at 2 to 3 g/kg, administered through oral gavage after 15 days. To be noted: in vivo, 360 h.

For the compound `Cc1ccccc1CO[P@](=O)(N[C@@H](C)C(=O)OC(C)C)OC[C@H]1O[C@@H](n2cc(F)c(=O)[nH]c2=O)C[C@@H]1O`, the AUC worked out at 26 ng·h/mL in the data set on Plasma [1], 1541 ng·h/g in the data set on Liver [5] and 257 ng·h/g in the data set with Liver [6]. Also, the Cmax was found to be 3673 ng/g in the data set with Liver [2]; 139 ng/g with Liver [3]; 340 ng/g in the data set on Liver [4]; 17 ng/mL in the data set on Plasma [20]; 234 ng/mL in the data set with Plasma [21]. Moreover, the “Ratio AUC” value in [7] was found to be 59.3. The Drug metabolism result with Liver [8] is “tde”; in the data set with Liver [9], “metabolite_detected”; in the data set with Liver [10], “metabolite_detected”. For the same compound, the half-life was below 4.98 min in [11], above 24 h in data set [14] and above 24 h in data set [15]. Moreover, the pIC50 in [12] was 3.60; in data set [13], 3.39. Besides, the inhibition in vivo at 130 mg/kg in the data set with H22 [16] stood at 61.7%. Also, in the data set on H22 [17], the inhibition in vivo at 260 mg/kg stood at 72.5%. Also, the Activity with Mus musculus [18] was 23.8 g; in the data set on Mus musculus [19] it was 22.3 g; in the data set on Mus musculus [22], “Non-toxic”; in the data set with Mus musculus [23] it was “Non-toxic”; in the data set with Mus musculus [24] it was “Non-toxic”.
